ASAP1 inh = ASAP1 ArfGAP inhibition | ASAP1-stimulated ARF1 GTP hydrolysis, GDP FP detection | inhibition, % at 16.5 µM | 360,000 compounds, 0.19% hits | AID 624377; in the data active = inhibition above about 25%;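 note: 0% = vehicle with enzyme and substrate and 100% = no enzyme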
ARFGAP1 inh = inhibits rat ARF GTPase activating protein 1. Q62848. AID 651572. 360,000 compounds, 0.26% hits. Arfgap1-stimulated ARF1 GTP hydrolysis, GDP FP detection. inhibition, % at 16.5 µM;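 active = inhibition above a per-plate limit, mean inhibition of low control wells plus 3 SD, cut at about 25% in these data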;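 note: 0% = DMSO wells with enzyme and 100% = wells lacking Arfgap1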
Target sequence (Q62848 1-136 limits assumed): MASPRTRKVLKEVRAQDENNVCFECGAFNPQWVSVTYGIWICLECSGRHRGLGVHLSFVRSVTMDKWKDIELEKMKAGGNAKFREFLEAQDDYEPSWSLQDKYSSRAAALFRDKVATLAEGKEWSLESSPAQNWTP
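system = rat Arfgap1 catalytic domain, aa 1-136 | technique = FP, GDP Alexa 633 tracer displaced from anti-GDP antibody, 620/688 nm | compound = one concentration, 16.5 µM, DMSO 1.26% | medium = HEPES-based buffer, pH 7.5 | timing = compound-enzyme preincubation 20 min, reaction 120 min, detection 60 min, 25 °C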
IMP-1 inhibitor = inhibitors of Pseudomonas aeruginosa IMP-1 metallo-beta-lactamase; purified IMP-1, nitrocefin hydrolysis, epi-absorbance fluorescence; inhibition, % at 5.6 µM; 290,000 compounds, 0.45% hits; AID 1556;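 active = inhibition above the mean plus 3 SD of all compounds in the same screening run, cut at about 4.5% in these data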;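 note: 0% = IMP-1 with DMSO and 100% = DMSO wells lacking enzyme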
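System: purified recombinant IMP-1 beta-lactamase. Medium: Zinc- and detergent-supplemented HEPES buffer, pH 7.1. Compound: one 5.6 µM dose […]. Schedule: 15 min preincubation plus 25 min reaction at 25 °C. Technique: Epi-absorbance fluorescence, 480 nm excitation, 530 nm emission.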
Calb FLC = affects C. albicans growth with fluconazole. C. albicans CaCi-2 + fluconazole, Alamar Blue growth, 48 h. growth inhibition, % (concentration not given with the values). 300,000 compounds, 0.57% hits. AID 1979;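 active = growth inhibition above about 58% in most replicates, limit read from the data, passing the limit was not always enough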;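 note: all wells also contain fluconazole at 8 µg/ml as a sub-toxic cotreatment; 0% = median of DMSO wells and 100% = median of geldanamycin control wells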
PHOSPHO1 block = blocks human PHOSPHO1 phosphatase activity. Q8TCT1. recombinant PHOSPHO1, absorbance phosphatase assay. inhibition, % at 13.3 µM. 290,000 compounds, 1.1% hits. AID 1565; in the data active = inhibition above about 60%
Target sequence (Q8TCT1 whole entry, looked up): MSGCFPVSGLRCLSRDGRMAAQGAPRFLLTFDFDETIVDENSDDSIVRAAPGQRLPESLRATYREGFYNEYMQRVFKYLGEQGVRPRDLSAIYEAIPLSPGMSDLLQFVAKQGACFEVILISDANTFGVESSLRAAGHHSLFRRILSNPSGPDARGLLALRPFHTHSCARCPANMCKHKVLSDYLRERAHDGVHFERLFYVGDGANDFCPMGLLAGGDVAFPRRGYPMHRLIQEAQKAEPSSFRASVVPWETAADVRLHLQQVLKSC
VIM-2 inh = inhibitors of Pseudomonas aeruginosa VIM-2 metallo-beta-lactamase; 290,000 compounds, 0.89% hits; AID 1527; purified VIM-2, nitrocefin hydrolysis, epi-absorbance fluorescence; inhibition, % at 5.6 µM;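 active = inhibition above the mean of all tested compounds plus 3 SD, cutoff set per screening run, cut at about 7.5% in these data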;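 note: red hydrolysis product quenches plate fluorescence so inhibitors raise well fluorescence; 0% = enzyme with DMSO and 100% = DMSO without enzyme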
The depositor's hits bear a star. In the library only some 2.6% were active in any assay of this set; here they are far more common.

What do the screens show for `Cc1ccccc1-n1c(=O)c2ccccc2n(CC(=O)NCc2ccco2)c1=O`?
ASAP1 inh: -10; ARFGAP1 inh: -9; IMP-1 inhibitor: -4; Calb FLC: inconclusive; PHOSPHO1 block: 18; VIM-2 inh: -2

Results for COCCN1C(=O)CN(S(C)(=O)=O)CC1(C)C(=O)NC(C)C (configuration not stated) ?
ASAP1 inh: 8; ARFGAP1 inh: 3

What do the screens show for `CC1=C(C#N)C(/C=N/OCc2ccc(Cl)cc2)CC(=O)N1` (configuration not stated)?
ASAP1 inh: -6; ARFGAP1 inh: 3; IMP-1 inhibitor: -2; Calb FLC: 23; PHOSPHO1 block: -31; VIM-2 inh: 8.8*

What do the screens show for `CCOC(=O)/C(N=Nc1sc(C(=O)OCC)c(C)c1C(=O)OCC)=C(\C)O`?
IMP-1 inhibitor: -2; Calb FLC: -2; PHOSPHO1 block: -21; VIM-2 inh: 1

Results for Fc1ccc(-n2cc(CNCCc3ccccn3)c(-c3ccccc3Cl)n2)cc1 ?
ASAP1 inh: 9; ARFGAP1 inh: 14; IMP-1 inhibitor: -1; Calb FLC: -13; PHOSPHO1 block: 67*; VIM-2 inh: 0

Results for CCCCN(C)c1c(C)nc2ccc(C(=O)N(CC)CCN(C)C)cn12 ?
ASAP1 inh: -5; ARFGAP1 inh: 2

How did Cc1nn(CC(=O)Nc2cccc(Cl)c2)c(=O)c2cc(-c3ccccc3)nn12 do in these assays?
ASAP1 inh: -12; ARFGAP1 inh: -3; IMP-1 inhibitor: -3; Calb FLC: 9; PHOSPHO1 block: 65*; VIM-2 inh: -5

Results for O=C1/C(=C\c2ccco2)SC(=S)N1c1ccc(O)cc1 ?
ASAP1 inh: 3; ARFGAP1 inh: 2; IMP-1 inhibitor: 4; Calb FLC: 29; PHOSPHO1 block: -3; VIM-2 inh: 4

Results for O=c1cc(-c2ccccc2)oc2cc(O)ccc12 ?
ASAP1 inh: 4; ARFGAP1 inh: -3

Results for Cc1ccc(OCC(=O)Nc2ccc(N3CCN(C(=O)c4ccco4)CC3)cc2)cc1C ?
ASAP1 inh: -5; ARFGAP1 inh: -14; IMP-1 inhibitor: 0; Calb FLC: -11; PHOSPHO1 block: 45; VIM-2 inh: -1

What do the screens show for `CCOC(=O)N1CCN(c2c(F)cc3[nH]c(=S)[nH]c3c2Br)CC1`?
ASAP1 inh: 3; ARFGAP1 inh: 6; IMP-1 inhibitor: -2; Calb FLC: -9; PHOSPHO1 block: 71*; VIM-2 inh: -2

How did CCn1c(-c2csc3ccccc23)n[nH]c1=S do in these assays?
ASAP1 inh: -2; ARFGAP1 inh: 7; IMP-1 inhibitor: -3; Calb FLC: 30; PHOSPHO1 block: -6; VIM-2 inh: -3

What do the screens show for `Cc1cccc(-n2c(C)cc(C=C3C(=O)c4ccccc4C3=O)c2C)c1`?
ASAP1 inh: -2; ARFGAP1 inh: 3; IMP-1 inhibitor: -3; Calb FLC: 3; PHOSPHO1 block: 99*; VIM-2 inh: -9

Results for Nc1nc2c(ncn2[C@@H]2O[C@H](CNCc3ccc(Oc4cc(-n5cccn5)ncn4)cc3)[C@@H](O)[C@H]2O)c(=O)[nH]1 ?
ASAP1 inh: 10; ARFGAP1 inh: 11

How did CCN(CC)c1ccc(/C=N/NC(=O)c2ccco2)c(O)c1 do in these assays?
ASAP1 inh: 2; ARFGAP1 inh: -13; IMP-1 inhibitor: -3; Calb FLC: 89*; PHOSPHO1 block: 20; VIM-2 inh: -1

How did Nc1[nH]c(C(=O)c2ccc(Cl)cc2)c(-c2ccc(Br)cc2)c1C(=O)NCc1ccc(Cl)cc1Cl do in these assays?
ASAP1 inh: 4; ARFGAP1 inh: -1

What do the screens show for `CCCCn1nnnc1C(c1ccccc1)N1CCN(c2cccc(C)c2C)CC1` (configuration not stated)?
ASAP1 inh: 5; ARFGAP1 inh: 6

How did Cn1nc(SCC(=O)O)sc1=S do in these assays?
ASAP1 inh: 2; ARFGAP1 inh: -4; IMP-1 inhibitor: -2; Calb FLC: -10; PHOSPHO1 block: 9; VIM-2 inh: -3

How did Cc1ccccc1CN(C)CC(=O)Nc1cccc(S(=O)(=O)N(C)c2ccccc2)c1 do in these assays?
ASAP1 inh: 4; ARFGAP1 inh: -7; IMP-1 inhibitor: -3; Calb FLC: 9; PHOSPHO1 block: 62*; VIM-2 inh: -1
